Laboratory results: ChEMBL document CHEMBL5724801, “EUbOPEN Chemogenomics Library - Multiplex” (2024)
“And” between values parts separate entries of the source, which are not always exact repeats. Identical values can stand only once.

Tests used:
Fibroblast = test: Multiplex assay against human fibroblast; assay type: toxicity, cell-based
Summary of the method: (§1)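 Live cells carried four stains from seeding: Hoechst33342, BioTracker Green Microtubule Cytoskeleton Dye, MitoTracker Red and Annexin V Alexa Fluor 680. They were imaged on a CQ1 microscope at 37°C and 5% CO2 after compound addition. Using CellPathfinder machine-learning gating, cells were split into Hoechst high-intensity objects or normal cells, normal cells into healthy, pyknosed or fragmented nuclei, and pyknosed cells into mitotic or apoptotic; tubulin, mitochondrial-mass and membrane-permeability phenotypes are per cents of healthy-nucleus cells.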

HEK-293T = test: Multiplex assay against HEK293T; assay type: toxicity, cell-based; conditions: human; summary of the method: as §1
[1] = 12 h, 1 µM, compound concentration 1 uM
[2] = 12 h, 10 µM, compound concentration 10 uM
[3] = 24 h, 1 µM, compound concentration 1 uM
[4] = 24 h, 10 µM, compound concentration 10 uM
[5] = 48 h, 1 µM, compound concentration 1 uM
[6] = 48 h, 10 µM, compound concentration 10 uM

Cc1noc(C)c1-c1cnc2c(-c3ccc(C(=O)O)cc3)cn([C@@H](C)c3ccccn3)c2c1 [PLX-51107]
Population Apoptotic (%) (Fibroblast; [1]): 4.44% and 12.9%
Population Fragmented Nuclei (%) (Fibroblast; [1]): 10.26% and 3.93%
Population Healthy Nuclei (%) (Fibroblast; [1]): 66.67% and 82.53%
Population Hoechst High Intensity Objects (%) (Fibroblast; [1]): 0%
Population Membrane Permeable-Phenotype (%) (Fibroblast; [1]): 4.62% and 1.06%
Population Mitochondria Different-Phenotype (%) (Fibroblast; [1]): 10% and 6.88%
Population Mitotic Cells (%) (Fibroblast; [1]): 95.56% and 87.1%
Population Normal (%) (Fibroblast; [1]): 100%
Population Pyknosed Nuclei (%) (Fibroblast; [1]): 23.08% and 13.54%
Population Tubulin-Different-Phenotype (%) (Fibroblast; [1]): 11.54% and 14.81%
Total Cell Count (Fibroblast; [1]): 195 and 229
Population Apoptotic (%) (Fibroblast; [2]): 16.13% and 16.67%
Population Fragmented Nuclei (%) (Fibroblast; [2]): 6.25% and 5.33%
Population Healthy Nuclei (%) (Fibroblast; [2]): 78.85% and 82.38%
Population Hoechst High Intensity Objects (%) (Fibroblast; [2]): 0%
Population Membrane Permeable-Phenotype (%) (Fibroblast; [2]): 4.27% and 2.99%
Population Mitochondria Different-Phenotype (%) (Fibroblast; [2]): 12.8% and 10.95%
Population Mitotic Cells (%) (Fibroblast; [2]): 83.87% and 83.33%
Population Normal (%) (Fibroblast; [2]): 100%
Population Pyknosed Nuclei (%) (Fibroblast; [2]): 14.9% and 12.3%
Population Tubulin-Different-Phenotype (%) (Fibroblast; [2]): 14.63% and 21.89%
Total Cell Count (Fibroblast; [2]): 208 and 244
Population Fragmented Nuclei (%) (Fibroblast; [3]): 8.57% and 3.9%
Population Healthy Nuclei (%) (Fibroblast; [3]): 78.1% and 88.31%
Population Hoechst High Intensity Objects (%) (Fibroblast; [3]): 0%
Population Membrane Permeable-Phenotype (%) (Fibroblast; [3]): 2.44% and 0.98%
Population Mitochondria Different-Phenotype (%) (Fibroblast; [3]): 4.88% and 3.43%
Population Mitotic Cells (%) (Fibroblast; [3]): 82.14% and 94.44%
Population Normal (%) (Fibroblast; [3]): 100%
Population Pyknosed Nuclei (%) (Fibroblast; [3]): 13.33% and 7.79%
Population Tubulin-Different-Phenotype (%) (Fibroblast; [3]): 7.32% and 10.29%
Total Cell Count (Fibroblast; [3]): 210 and 231
Population Apoptotic (%) (Fibroblast; [4]): 20% and 14.81%
Population Fragmented Nuclei (%) (Fibroblast; [4]): 7.04% and 7.47%
Population Healthy Nuclei (%) (Fibroblast; [4]): 85.43% and 81.33%
Population Hoechst High Intensity Objects (%) (Fibroblast; [4]): 0%
Population Membrane Permeable-Phenotype (%) (Fibroblast; [4]): 3.53% and 2.04%
Population Mitochondria Different-Phenotype (%) (Fibroblast; [4]): 11.18% and 6.63%
Population Mitotic Cells (%) (Fibroblast; [4]): 80% and 85.19%
Population Normal (%) (Fibroblast; [4]): 100%
Population Pyknosed Nuclei (%) (Fibroblast; [4]): 7.54% and 11.2%
Population Tubulin-Different-Phenotype (%) (Fibroblast; [4]): 12.94% and 15.31%
Total Cell Count (Fibroblast; [4]): 199 and 241
Population Apoptotic (%) (Fibroblast; [5]): 30%
Population Fragmented Nuclei (%) (Fibroblast; [5]): 11.06% and 8.8%
Population Healthy Nuclei (%) (Fibroblast; [5]): 84.13% and 87.2%
Population Hoechst High Intensity Objects (%) (Fibroblast; [5]): 0%
Population Membrane Permeable-Phenotype (%) (Fibroblast; [5]): 0.57% and 3.67%
Population Mitotic Cells (%) (Fibroblast; [5]): 70%
Population Normal (%) (Fibroblast; [5]): 100%
Population Pyknosed Nuclei (%) (Fibroblast; [5]): 4.81% and 4%
Population Tubulin-Different-Phenotype (%) (Fibroblast; [5]): 4.57% and 11.93%
Total Cell Count (Fibroblast; [5]): 208 and 250
Population Apoptotic (%) (Fibroblast; [6]): 28.57% and 50%
Population Fragmented Nuclei (%) (Fibroblast; [6]): 7% and 9.25%
Population Healthy Nuclei (%) (Fibroblast; [6]): 86% and 83.7%
Population Hoechst High Intensity Objects (%) (Fibroblast; [6]): 0%
Population Membrane Permeable-Phenotype (%) (Fibroblast; [6]): 3.49% and 1.05%
Population Mitotic Cells (%) (Fibroblast; [6]): 71.43% and 50%
Population Normal (%) (Fibroblast; [6]): 100%
Population Pyknosed Nuclei (%) (Fibroblast; [6]): 7% and 7.05%
Population Tubulin-Different-Phenotype (%) (Fibroblast; [6]): 10.47% and 9.47%
Total Cell Count (Fibroblast; [6]): 200 and 227
Population Apoptotic (%) (HEK-293T; [1]): 5.67% and 10.17%
Population Fragmented Nuclei (%) (HEK-293T; [1]): 1.66% and 3.31%
Population Hoechst High Intensity Objects (%) (HEK-293T; [1]): 0%
Population Membrane Permeable-Phenotype (%) (HEK-293T; [1]): 0% and 7.14%
Population Mitotic Cells (%) (HEK-293T; [1]): 94.33% and 89.83%
Population Normal (%) (HEK-293T; [1]): 100%
Population Pyknosed Nuclei (%) (HEK-293T; [1]): 40.33% and 78.15%
Population Tubulin-Different-Phenotype (%) (HEK-293T; [1]): 2.51% and 7.14%
Population Apoptotic (%) (HEK-293T; [2]): 13.75% and 7.84%
Population Healthy Nuclei (%) (HEK-293T; [2]): 45.95% and 25.98%
Population Hoechst High Intensity Objects (%) (HEK-293T; [2]): 0%
Population Membrane Permeable-Phenotype (%) (HEK-293T; [2]): 0%
Population Mitotic Cells (%) (HEK-293T; [2]): 86.25% and 92.16%
Population Normal (%) (HEK-293T; [2]): 100%
Population Pyknosed Nuclei (%) (HEK-293T; [2]): 51.78% and 54.45%
Population Tubulin-Different-Phenotype (%) (HEK-293T; [2]): 4.23% and 5.48%
Total Cell Count (HEK-293T; [2]): 309 and 281
Population Apoptotic (%) (HEK-293T; [3]): 9.2% and 11.02%
Population Fragmented Nuclei (%) (HEK-293T; [3]): 1.19% and 0.87%
Population Healthy Nuclei (%) (HEK-293T; [3]): 75.73% and 43.91%
Population Hoechst High Intensity Objects (%) (HEK-293T; [3]): 0%
Population Membrane Permeable-Phenotype (%) (HEK-293T; [3]): 0%
Population Mitochondria Different-Phenotype (%) (HEK-293T; [3]): 7.18% and 2.97%
Population Mitotic Cells (%) (HEK-293T; [3]): 90.8% and 88.98%
Population Normal (%) (HEK-293T; [3]): 100%
Population Pyknosed Nuclei (%) (HEK-293T; [3]): 23.08% and 55.22%
Population Tubulin-Different-Phenotype (%) (HEK-293T; [3]): 0.7% and 3.96%
Population Apoptotic (%) (HEK-293T; [4]): 10.67% and 13.49%
